Assay results as given in ChEMBL document CHEMBL2390927, “Design, synthesis and antimicrobial evaluation of novel benzimidazole type of Fluconazole analogues and their synergistic effects with Chloromycin, Norfloxacin and Fluconazole” (2013).
In brackets after ≈: the same amount, converted by molar mass.

What was measured:
[1] = system: Candida albicans; assay: Antifungal activity against Candida albicans ATCC 76615 after 24 hrs by two-fold serial dilution method; assay type: functional; details: ATCC 76615, 24 h
Procedure, shortened: (§1)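 Spore suspension in sterile distilled water from one-day-old cultures on Sabouraud agar, final 1–5 × 10³ spore mL⁻¹. Compound stocks diluted in sterile RPMI 1640 as two-fold serial dilutions in microdilution plates. MIC is the lowest concentration completely inhibiting growth. Growth monitored visually and spectrophotometrically, in triplicate.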

[2] = system: Salmonella typhi; assay: Antibacterial activity against Bacillus typhi after 24 hrs by two-fold serial dilution method; assay type: functional, Salmonella enterica subsp. enterica serovar Typhi; details: Salmonella enterica
Procedure, shortened: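 Two-fold serial dilution in 96-well plates following NCCLS; compounds dissolved in DMSO as stocks, then diluted in Mueller-Hinton broth; bacterial suspension adjusted with sterile saline to 1 × 10⁵ CFU; MIC taken as lowest concentration completely inhibiting growth, monitored visually and spectrophotometrically; DMSO-plus-inoculum well as solvent control; triplicate.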

[3] = system: Staphylococcus aureus; assay: Antibacterial activity against Staphylococcus aureus ATCC 6538 after 24 hrs by two-fold serial dilution method; assay type: functional; details: ATCC 6538, 24 h
[4] = system: Candida; assay: Antifungal activity against Candida mycoderma after 24 hrs by two-fold serial dilution method; assay type: functional; procedure, shortened: as §1
[5] = system: Escherichia coli; assay: Antibacterial activity against Escherichia coli JM109 after 24 hrs by two-fold serial dilution method; assay type: functional; details: JM109, 24 h
[6] = system: Cyberlindnera jadinii; assay: Antifungal activity against Candida utilis after 24 hrs by two-fold serial dilution method; assay type: functional; details: Williopsis jadinii; procedure, shortened: as §1
[7] = system: Saccharomyces cerevisiae; assay: Antifungal activity against Saccharomyces cerevisiae after 24 hrs by two-fold serial dilution method; assay type: functional; procedure, shortened: as §1
[8] = system: Pseudomonas aeruginosa; assay: Antibacterial activity against Pseudomonas aeruginosa ATCC 27853 after 24 hrs by two-fold serial dilution method; assay type: functional; details: ATCC 27853, 24 h
Procedure, shortened: (§2)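 MIC taken as the lowest concentration giving complete growth inhibition, by standard two-fold serial dilution in 96-well plates following NCCLS. Stocks in DMSO, diluted in Mueller–Hinton broth. Inoculum adjusted with sterile saline to 1 × 10⁵ CFU. DMSO with inoculum and no drug served as solvent control. Growth read visually and spectrophotometrically, in triplicate.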

[9] = system: Micrococcus luteus; assay: Antibacterial activity against Micrococcus luteus ATCC 4698 after 24 hrs by two-fold serial dilution method; assay type: functional; details: ATCC 4698, 24 h; procedure, shortened: as §2
[10] = system: Aspergillus flavus; assay: Antifungal activity against Aspergillus flavus after 24 hrs by two-fold serial dilution method; assay type: functional; procedure, shortened: as §1
[11] = system: Staphylococcus aureus; assay: Antibacterial activity against methicillin-resistant Staphylococcus aureus N315 after 24 hrs by two-fold serial dilution method; assay type: functional; details: N315, 24 h
[12] = system: Bacillus subtilis; assay: Antibacterial activity against Bacillus subtilis ATCC 21216 after 24 hrs by two-fold serial dilution method; assay type: functional; details: ATCC 21216, 24 h; procedure, shortened: as §2
[13] = system: Bacillus; assay: Antibacterial activity against Bacillus proteus ATCC 13315 after 24 hrs by two-fold serial dilution method; assay type: functional; details: ATCC 13315, 24 h; procedure, shortened: as §2

Row | Compound | MIC [1] [µg/mL] | MIC [2] [µg/mL] | MIC [3] [µg/mL] | MIC [4] [µg/mL] | MIC [5] [µg/mL] | MIC [6] [µg/mL] | MIC [7] [µg/mL] | MIC [8] [µg/mL] | MIC [9] [µg/mL] | MIC [10] [µg/mL] | MIC [11] [µg/mL] | MIC [12] [µg/mL] | MIC [13] [µg/mL]
1 | Fc1ccc(CN(Cc2nc3ccccc3[nH]2)c2ccc(Cl)cc2Cl)c(F)c1 | 32 (≈ 76.5 µM) | 32 (≈ 76.5 µM) | 64 (≈ 153 µM) | 32 (≈ 76.5 µM) | 64 (≈ 153 µM) | 64 (≈ 153 µM) | 32 (≈ 76.5 µM) | 128 (≈ 306 µM) | 128 (≈ 306 µM) | 64 (≈ 153 µM) | 64 (≈ 153 µM) | 16 (≈ 38.3 µM) | 16 (≈ 38.3 µM)
2 | CCCCCCCCCCN(Cc1nc2ccccc2[nH]1)c1ccc(C)cc1 | 64 (≈ 170 µM) | 128 (≈ 339 µM) | 128 (≈ 339 µM) | 128 (≈ 339 µM) | 128 (≈ 339 µM) | 64 (≈ 170 µM) | 32 (≈ 84.8 µM) | 128 (≈ 339 µM) | 128 (≈ 339 µM) | 64 (≈ 170 µM) | 64 (≈ 170 µM) | 64 (≈ 170 µM) | 256 (≈ 678 µM)
3 | CCCCCCCCCCCCN(Cc1nc2ccccc2[nH]1)c1ccc(C)cc1 | 64 (≈ 158 µM) | 64 (≈ 158 µM) | 64 (≈ 158 µM) | 16 (≈ 39.4 µM) | 128 (≈ 316 µM) | 32 (≈ 78.9 µM) | 64 (≈ 158 µM) | 128 (≈ 316 µM) | 64 (≈ 158 µM) | 64 (≈ 158 µM) | 128 (≈ 316 µM) | 128 (≈ 316 µM) | 64 (≈ 158 µM)
4 | CCCCCCCCCCCCCCCCCCN(Cc1nc2ccccc2[nH]1)c1ccc(C)cc1 | 32 (≈ 65.3 µM) | 64 (≈ 131 µM) | 128 (≈ 261 µM) | 32 (≈ 65.3 µM) | 256 (≈ 523 µM) | 32 (≈ 65.3 µM) | 64 (≈ 131 µM) | 64 (≈ 131 µM) | 256 (≈ 523 µM) | 64 (≈ 131 µM) | 128 (≈ 261 µM) | 64 (≈ 131 µM) | 64 (≈ 131 µM)
5 | Fc1ccccc1N(Cc1ccc(Cl)c(Cl)c1)Cc1nc2ccccc2[nH]1 | 32 (≈ 79.9 µM) | 128 (≈ 320 µM) | 64 (≈ 160 µM) | 32 (≈ 79.9 µM) | 32 (≈ 79.9 µM) | 32 (≈ 79.9 µM) | 64 (≈ 160 µM) | 64 (≈ 160 µM) | 128 (≈ 320 µM) | 64 (≈ 160 µM) | 128 (≈ 320 µM) | 32 (≈ 79.9 µM) | 64 (≈ 160 µM)
6 | FC(F)(F)c1cccc(N(Cc2nc3ccccc3[nH]2)Cc2ccc(Cl)cc2Cl)c1 | 64 (≈ 142 µM) | 32 (≈ 71.1 µM) | 32 (≈ 71.1 µM) | 32 (≈ 71.1 µM) | 64 (≈ 142 µM) | 32 (≈ 71.1 µM) | 32 (≈ 71.1 µM) | 32 (≈ 71.1 µM) | 32 (≈ 71.1 µM) | 64 (≈ 142 µM) | 32 (≈ 71.1 µM) | 64 (≈ 142 µM) | 64 (≈ 142 µM)
7 | Fc1ccc(N(Cc2nc3ccccc3[nH]2)Cc2ccc(Cl)cc2Cl)cc1 | 32 (≈ 79.9 µM) | 64 (≈ 160 µM) | 32 (≈ 79.9 µM) | 64 (≈ 160 µM) | 128 (≈ 320 µM) | 32 (≈ 79.9 µM) | 64 (≈ 160 µM) | 64 (≈ 160 µM) | 64 (≈ 160 µM) | 64 (≈ 160 µM) | 64 (≈ 160 µM) | 64 (≈ 160 µM) | 32 (≈ 79.9 µM)
8 | Cc1ccc(N(Cc2nc3ccccc3[nH]2)Cc2ccccc2Cl)cc1 | 32 (≈ 88.4 µM) | 64 (≈ 177 µM) | 64 (≈ 177 µM) | 32 (≈ 88.4 µM) | 32 (≈ 88.4 µM) | 32 (≈ 88.4 µM) | 64 (≈ 177 µM) | 32 (≈ 88.4 µM) | 128 (≈ 354 µM) | 32 (≈ 88.4 µM) | 128 (≈ 354 µM) | 64 (≈ 177 µM) | 32 (≈ 88.4 µM)
9 | Cc1ccc(N(Cc2cccc(Cl)c2)Cc2nc3ccccc3[nH]2)cc1 | 32 (≈ 88.4 µM) | 16 (≈ 44.2 µM) | 32 (≈ 88.4 µM) | 32 (≈ 88.4 µM) | 32 (≈ 88.4 µM) | 32 (≈ 88.4 µM) | 64 (≈ 177 µM) | 32 (≈ 88.4 µM) | 128 (≈ 354 µM) | 64 (≈ 177 µM) | 128 (≈ 354 µM) | 64 (≈ 177 µM) | 128 (≈ 354 µM)
10 | Cc1ccc(N(Cc2ccc(Cl)cc2)Cc2nc3ccccc3[nH]2)cc1 | 64 (≈ 177 µM) | 64 (≈ 177 µM) | 32 (≈ 88.4 µM) | 32 (≈ 88.4 µM) | 32 (≈ 88.4 µM) | 64 (≈ 177 µM) | 128 (≈ 354 µM) | 64 (≈ 177 µM) | 128 (≈ 354 µM) | 128 (≈ 354 µM) | 64 (≈ 177 µM) | 64 (≈ 177 µM) | 32 (≈ 88.4 µM)
11 | Cc1ccc(N(Cc2ccc([N+](=O)[O-])cc2)Cc2nc3ccccc3[nH]2)cc1 | 128 (≈ 344 µM) | 64 (≈ 172 µM) | 32 (≈ 85.9 µM) | 64 (≈ 172 µM) | 64 (≈ 172 µM) | 64 (≈ 172 µM) | 64 (≈ 172 µM) | 64 (≈ 172 µM) | 128 (≈ 344 µM) | 128 (≈ 344 µM) | 256 (≈ 687 µM) | 64 (≈ 172 µM) | 64 (≈ 172 µM)
12 | Cc1ccc(N(Cc2nc3ccccc3[nH]2)Cc2ccc(F)cc2F)cc1 | 32 (≈ 88.1 µM) | 32 (≈ 88.1 µM) | 16 (≈ 44 µM) | 32 (≈ 88.1 µM) | 128 (≈ 352 µM) | 32 (≈ 88.1 µM) | 64 (≈ 176 µM) | 32 (≈ 88.1 µM) | 64 (≈ 176 µM) | 32 (≈ 88.1 µM) | 16 (≈ 44 µM) | 32 (≈ 88.1 µM) | 64 (≈ 176 µM)
13 | Cc1ccc(N(Cc2nc3ccccc3[nH]2)Cc2ccc(Cl)cc2Cl)cc1 | 64 (≈ 161 µM) | 64 (≈ 161 µM) | 64 (≈ 161 µM) | 128 (≈ 323 µM) | 32 (≈ 80.7 µM) | 64 (≈ 161 µM) | 64 (≈ 161 µM) | 64 (≈ 161 µM) | 128 (≈ 323 µM) | 128 (≈ 323 µM) | 64 (≈ 161 µM) | 32 (≈ 80.7 µM) | 32 (≈ 80.7 µM)
14 | Cc1ccc(N(Cc2ccc(Cl)c(Cl)c2)Cc2nc3ccccc3[nH]2)cc1 | 128 (≈ 323 µM) | 64 (≈ 161 µM) | 32 (≈ 80.7 µM) | 128 (≈ 323 µM) | 64 (≈ 161 µM) | 64 (≈ 161 µM) | 128 (≈ 323 µM) | 128 (≈ 323 µM) | 64 (≈ 161 µM) | 128 (≈ 323 µM) | 64 (≈ 161 µM) | 128 (≈ 323 µM) | 128 (≈ 323 µM)
15 | Fc1ccc(N(Cc2nc3ccccc3[nH]2)Cc2ccc(Cl)cc2Cl)c(F)c1 | 128 (≈ 306 µM) | 128 (≈ 306 µM) | 64 (≈ 153 µM) | 64 (≈ 153 µM) | 32 (≈ 76.5 µM) | 32 (≈ 76.5 µM) | 32 (≈ 76.5 µM) | 64 (≈ 153 µM) | 64 (≈ 153 µM) | 64 (≈ 153 µM) | 128 (≈ 306 µM) | 64 (≈ 153 µM) | 32 (≈ 76.5 µM)
